Active and inactive are the calls of the source. The calls are words filed in the database; no cut-off is given here.
Columns and labels:
[1] = species: Mus musculus; test: Inhibition of hedgehog signaling pathway in mouse Light2 cells at 100 nM after 48 hrs by Gli-luciferase reporter gene assay relative to control; assay type: cell-based
In short: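 Single-concentration screen at 100 nM in Light II cells (NIH-3T3 with stable Gli-firefly luciferase reporter and Renilla luciferase vector), kept in DMEM/10% FBS with zeocin and G418 at 37°C, 5% CO₂. Cells treated 48 h; percent inhibition of Gli reporter from dual luciferase assay.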

[2] = Inhibition of hedgehog signaling pathway in mouse Light2 cells after 48 hrs by Gli-luciferase reporter gene assay; assay type: cell-based
[3] = system: Medulloblastoma cell; test: Anti-tumor activity against mouse Ptch+/- p53-/- medulloblastoma cells implanted in athymic nude mouse assessed as tumor growth inhibition at 20 mg/kg, po administered twice daily via gavage measured every other day during compound dosing; assay type: functional, organism-based
In short: (§1)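 Allograft from spontaneous intracranial medulloblastomas of Ptch+/-p53-/- mice, first passaged subcutaneously in athymic nude mice; 1 mm³ fragments implanted by trocar into the right flank. Oral gavage twice a day started at 150–200 mm³, in 0.5% NaCMC suspension. Caliper length and width taken every other day, V = L×W²/2. Five mice per group, means ± SEM.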

[4] = system: Medulloblastoma cell; test: Anti-tumor activity against mouse Ptch+/- p53-/- medulloblastoma cells implanted in athymic nude mouse assessed as tumor growth inhibition at 10 to 20 mg/kg, po administered twice daily via gavage measured every other day during compound dosing; assay type: functional, organism-based; in short: as §1
[5] = system: Mus musculus; test: Toxicity in athymic nude mouse implanted with mouse Ptch+/- p53-/- medulloblastoma cells assessed as body weight loss at 10 to 20 mg/kg, po administered twice daily via gavage measured every other day during compound dosing; assay type: organism-based; details: in vivo
In short: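 Nude mice bearing subcutaneous right-flank Ptch+/-p53-/- medulloblastoma fragment allografts, dosed by oral gavage twice daily (vehicle 0.5% NaCMC suspension) once tumors reached 150–200 mm³. Body weights recorded alongside caliper tumor measurements taken every other day; five animals per group.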

Compound	IC50 [2] [nM]	inhibition [1] [%]	TGI [3]	TGI [4]	Activity [5]
Cc1c(-c2ccnn2C)nnc(N2CCC(NC(=O)c3ccc(Oc4ccccc4)cc3C(F)(F)F)CC2)c1C	36.5	78.9			
Cc1c(-c2ccnn2C)nnc(N2CCC(Nc3ccc(C(C)(C)O)cn3)CC2)c1C	> 100	31.8			
Cc1c(-c2ccnn2C)nnc(N2CCC(Nc3cnc(C(C)(C)O)cn3)CC2)c1C	> 100	10.8			
CS(=O)(=O)c1ccc(C(=O)Nc2ccc(Cl)c(-c3ccccn3)c2)c(Cl)c1 [VISMODEGIB]	2.46	108	Active		
Cc1c(-c2ccnn2C)nnc(N2CCC(NC(=O)c3ccc(Oc4ccccc4F)cc3C(F)(F)F)CC2)c1C	16.6	91.5			
Cc1c(-c2ccnn2C)nnc(N2CCN(C(=O)c3ccc(F)cc3C(F)(F)F)CC2)c1C	> 100	-6.57			
Cc1c(-c2ccnn2C)nnc(N2CCC(NC(=O)OC3CCCCC3)CC2)c1C	> 100	26.6			
Cc1c(-c2ccncc2)nnc(N2CCC(NC(=O)c3ccc(F)cc3C(F)(F)F)CC2)c1C	43.2	76			
Cc1c(-c2ccnn2C)nnc(N2CCC(NC(=O)Nc3cccnc3)CC2)c1C	> 100	3.47			
Cc1c(-c2ccnn2C)nnc(N2CCC(Nc3cnc(S(C)(=O)=O)cn3)CC2)c1C	> 100	23.8			
Cc1c(-c2ccnn2C)nnc(N2CCC(NC(=O)c3ccc(F)cc3C(F)(F)F)CC2)c1C	2.33	89.5		Active	Non-Toxic
Cc1ccc(-c2nnc(N3CCC(NC(=O)c4ccc(F)cc4C(F)(F)F)CC3)c(C)c2C)cc1	12.2	101			
COc1ccc(-c2nnc(N3CCC(NC(=O)c4ccc(F)cc4C(F)(F)F)CC3)c(C)c2C)cc1	22	74.5			
Cc1c(-c2ccnn2C)nnc(N2CCC(NC(=O)c3ccc(Cl)cc3C(F)(F)F)CC2)c1C	25.1				
Cc1c(-c2ccc(C#N)cc2)nnc(N2CCC(NC(=O)c3ccc(F)cc3C(F)(F)F)CC2)c1C	8.5	111			
Cc1c(-c2ccnn2C)nnc(N2CCC(NC(=O)Oc3ccccc3)CC2)c1C	> 100	41.2			
Cc1c(-c2ccnn2C)nnc(N2CCC(NC(=O)NC3CCCCCC3)CC2)c1C	> 100	45.7			
Cc1c(-c2ccnn2C)nnc(N2CCC(NC(=O)c3cc(F)ccc3C(F)(F)F)CC2)c1C	61.5	82			

The next lines start with results.

IC50 [2] [nM]	Compound	inhibition [1] [%]	TGI [3]	TGI [4]	Activity [5]
> 100	Cc1c(-c2ccnn2C)nnc(N2CCC(Nc3ccc(C(C)(C)O)nn3)CC2)c1C	20.6			
30	Cc1c(-c2ccnn2C)nnc(N2CCC(N(C)C(=O)c3ccc(F)cc3C(F)(F)F)CC2)c1C	60.9			
2.26	CN(C(=O)c1ccc(F)cc1C(F)(F)F)C1CCN(c2nnc(-c3ccnn3C)c3ccccc23)CC1 [TALADEGIB]	95			
> 100	Cc1c(-c2ccnn2C)nnc(N2CCC(NC(=O)NC3CCCC3)CC2)c1C	24.4			
42.9	Cc1c(-c2ccnn2C)nnc(N2CCC(NC(=O)c3c(F)cccc3C(F)(F)F)CC2)c1C	79.8			
7.02	Cc1c(-c2ccccc2Cl)nnc(N2CCC(NC(=O)c3ccc(F)cc3C(F)(F)F)CC2)c1C	106			
32.8	Cc1c(-c2ccnn2C)nnc(N2CCC(NC(=O)c3ccccc3C(F)(F)F)CC2)c1C	79.7			
> 100	Cc1c(-c2ccnn2C)nnc(N2CCC(NC(=O)Nc3ccccc3)CC2)c1C	26.2			
36.4	Cc1c(-c2ccnn2C)nnc(N2CC[C@@H](NC(=O)c3ccc(F)cc3C(F)(F)F)C2)c1C	54.1			
> 100	Cc1c(-c2ccnn2C)nnc(N2CCC(NC(=O)c3cccc(F)c3)CC2)c1C	82.1			
25.5	Cc1c(-c2ccccc2)nnc(N2CCC(NC(=O)c3ccc(F)cc3C(F)(F)F)CC2)c1C	90.2			
43.8	Cc1c(-c2ccc(Cl)cc2)nnc(N2CCC(NC(=O)c3ccc(F)cc3C(F)(F)F)CC2)c1C	85			
32.5	Cc1c(-c2ccnn2C)nnc(N2CCC(NC(=O)c3ccc(Sc4ccccc4)cc3C(F)(F)F)CC2)c1C	82.8			
